pEC50, pIC50: −log10 of the molar value. The source made the active and inactive calls. The calls are words filed in the database; no cut-off is given here.
Experiments:
MEF = assay: Induction of swollen vesicle phenotype in MEF cells at 800 nM incubated for 120 mins by time-lapse analysis; assay type: functional, cell-based; conditions: Mus musculus
[1] = Effect on PtdIns3P production in [32p]pi labelled serum stimulated mouse NIH3T3 cells at 800 nM (reference value: 7685 +/- 307); assay type: functional
Summary of the method: (§1)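 Sub-confluent NIH3T3 cells in 6 cm dishes, moved to phosphate-free medium and labelled with 0.3 mCi/ml 32Pi for 1 h, then treated with or without inhibitor for 20 min. Lysis in ice-cold 1 M HCl, scraping, lipid extraction and HPLC analysis of labelled phosphoinositides.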

[2] = Inhibition of Saccharomyces cerevisiae GST-tagged PIKfyve
NIH3T3 [3] = assay: Induction of EEA1 localization in lumenal vesicles of mouse NIH3T3 cells at 800 nM incubated for 2 hrs; assay type: functional, cell-based
Summary of the method: (§2)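 NIH3T3 cells on coverslips, untreated or given 800 nM compound for 2 h. Fixed in 4% paraformaldehyde, permeabilized in 0.2% Triton X-100, blocked in 2% BSA, then anti-EEA1 staining. Confocal single 0.4 μm optical sections, with phase image merged onto the fluorescence image.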

NIH3T3 [4] = assay: Induction of CI-MPR localization in perinuclear vesicle of mouse NIH-3T3 at 800 nM incubated for 2 hrs; assay type: functional, cell-based
[5] = Effect on PtdIns(3,4)P2 production in [32p]pi labelled serum stimulated mouse NIH3T3 cells at 800 nM (reference value: 1366 +/- 44); assay type: functional; summary of the method: as §1
MDCK = assay: Induction of swollen vesicle phenotype in MDCK cells at 800 nM incubated for 120 mins by time-lapse analysis; assay type: functional, cell-based; conditions: Canis lupus familiaris
[6] = target: 1-phosphatidylinositol 3-phosphate 5-kinase FAB1 (Saccharomyces cerevisiae (strain ATCC 204508 / S288c) (Baker's yeast), UniProt P34756); assay: Inhibition of Saccharomyces cerevisiae GST-tagged Fab1 incubated for 15 mins in presence of ATP
Sequence of 1-phosphatidylinositol 3-phosphate 5-kinase FAB1 (P34756 whole entry): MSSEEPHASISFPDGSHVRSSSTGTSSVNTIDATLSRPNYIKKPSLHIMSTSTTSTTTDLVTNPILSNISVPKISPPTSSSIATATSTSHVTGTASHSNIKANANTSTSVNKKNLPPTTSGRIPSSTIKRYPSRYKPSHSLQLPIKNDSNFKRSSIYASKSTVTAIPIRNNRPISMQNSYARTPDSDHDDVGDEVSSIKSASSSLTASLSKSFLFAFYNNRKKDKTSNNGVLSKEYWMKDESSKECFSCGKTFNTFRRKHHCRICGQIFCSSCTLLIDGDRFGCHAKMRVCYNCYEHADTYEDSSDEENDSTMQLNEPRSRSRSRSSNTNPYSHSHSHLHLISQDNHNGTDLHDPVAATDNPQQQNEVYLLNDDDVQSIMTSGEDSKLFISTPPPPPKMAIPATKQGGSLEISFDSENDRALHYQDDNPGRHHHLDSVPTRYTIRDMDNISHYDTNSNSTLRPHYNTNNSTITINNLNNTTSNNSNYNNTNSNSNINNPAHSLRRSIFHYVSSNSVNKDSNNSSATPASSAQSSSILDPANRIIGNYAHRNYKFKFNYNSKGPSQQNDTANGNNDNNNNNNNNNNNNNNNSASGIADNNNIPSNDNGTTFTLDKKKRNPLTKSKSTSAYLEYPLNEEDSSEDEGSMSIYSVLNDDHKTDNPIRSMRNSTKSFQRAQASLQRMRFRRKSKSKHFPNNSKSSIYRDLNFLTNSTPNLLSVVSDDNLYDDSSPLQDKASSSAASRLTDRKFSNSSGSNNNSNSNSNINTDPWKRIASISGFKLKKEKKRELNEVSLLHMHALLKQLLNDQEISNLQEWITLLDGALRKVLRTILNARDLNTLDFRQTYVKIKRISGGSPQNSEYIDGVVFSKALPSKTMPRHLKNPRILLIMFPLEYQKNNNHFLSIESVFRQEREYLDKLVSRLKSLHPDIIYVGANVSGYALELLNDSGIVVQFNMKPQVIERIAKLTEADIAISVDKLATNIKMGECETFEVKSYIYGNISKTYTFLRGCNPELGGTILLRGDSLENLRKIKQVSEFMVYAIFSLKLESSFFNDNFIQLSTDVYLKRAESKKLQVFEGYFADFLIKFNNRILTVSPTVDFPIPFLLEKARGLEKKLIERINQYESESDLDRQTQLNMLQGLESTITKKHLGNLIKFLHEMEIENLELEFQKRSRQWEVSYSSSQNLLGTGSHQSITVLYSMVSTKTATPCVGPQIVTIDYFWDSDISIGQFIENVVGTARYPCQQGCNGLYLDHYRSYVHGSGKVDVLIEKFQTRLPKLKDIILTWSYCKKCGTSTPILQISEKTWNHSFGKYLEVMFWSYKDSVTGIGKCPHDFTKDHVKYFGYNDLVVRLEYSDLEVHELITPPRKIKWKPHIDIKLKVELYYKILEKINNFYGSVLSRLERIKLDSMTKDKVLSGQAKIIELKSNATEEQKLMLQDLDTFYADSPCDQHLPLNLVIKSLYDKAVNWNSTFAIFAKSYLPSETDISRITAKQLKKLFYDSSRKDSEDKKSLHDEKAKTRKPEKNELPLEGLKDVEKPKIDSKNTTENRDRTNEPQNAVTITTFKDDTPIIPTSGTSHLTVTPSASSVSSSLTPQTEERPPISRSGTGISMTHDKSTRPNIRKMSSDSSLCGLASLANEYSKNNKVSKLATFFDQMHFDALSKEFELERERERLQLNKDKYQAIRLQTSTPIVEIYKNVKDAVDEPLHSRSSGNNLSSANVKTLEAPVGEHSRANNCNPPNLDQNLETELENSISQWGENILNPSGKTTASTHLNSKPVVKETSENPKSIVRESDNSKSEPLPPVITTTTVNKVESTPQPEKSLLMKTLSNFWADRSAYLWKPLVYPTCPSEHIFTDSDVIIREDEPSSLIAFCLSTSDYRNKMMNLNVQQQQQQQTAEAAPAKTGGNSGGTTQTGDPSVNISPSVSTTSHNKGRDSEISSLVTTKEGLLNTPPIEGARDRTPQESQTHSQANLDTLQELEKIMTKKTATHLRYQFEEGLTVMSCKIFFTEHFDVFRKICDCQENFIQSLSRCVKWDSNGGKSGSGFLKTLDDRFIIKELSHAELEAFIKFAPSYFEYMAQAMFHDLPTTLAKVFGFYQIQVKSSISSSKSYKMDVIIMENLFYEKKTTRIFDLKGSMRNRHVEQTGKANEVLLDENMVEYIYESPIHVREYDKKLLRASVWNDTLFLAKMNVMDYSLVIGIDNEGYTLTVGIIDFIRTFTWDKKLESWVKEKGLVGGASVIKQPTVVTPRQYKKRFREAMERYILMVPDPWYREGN

COS-7 [7] = assay: Induction of swollen vesicle phenotype in african green monkey COS-7 cells at 800 nM incubated for 120 mins by time-lapse analysis; assay type: functional, cell-based; conditions: Chlorocebus aethiops
MCF-10A = assay: Induction of swollen vesicle phenotype in human MCF-10A cells at 800 nM incubated for 120 mins by time-lapse analysis; assay type: functional, cell-based
[8] = Effect on PtdIns(4,5)P2 production in [32p]pi labelled serum stimulated mouse NIH3T3 cells at 800 nM (reference value: 487335 +/- 641); assay type: functional; summary of the method: as §1
NIH3T3 [9] = assay: Induction of swollen vesicle phenotype in mouse NIH3T3 cells at 800 nM incubated for 120 mins by time-lapse analysis; assay type: functional, cell-based
Summary of the method: (§3)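 Live imaging of NIH3T3 cells on glass-bottom dishes in phenol red-free DMEM/10% DCS at 37°C, 10% CO2. Cells given 800 nM compound and phase imaged for 120 min, frames every 10 s. Then washed, placed in drug-free medium and filmed a further 130 min.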

NIH3T3 [10] = assay: Reversal of swollen vesicle phenotype in mouse NIH3T3 cells expressing Fab1 assessed as reduction in number of swollen vesicles at 800 nM incubated for 2 hrs by phase contrast microscopic analysis; assay type: functional; set-up: scale not given: the % may be the effect or the level left
NIH3T3 [11] = assay: Induction of EGF localization in mouse NIH3T3 cells at 800 nM preincubated for 2 hrs followed by EGF stimulation and measured after 60 mins; assay type: functional, cell-based; conditions: time 3.0 hrs
NIH3T3 [12] = assay: Inhibition of cell growth in mouse NIH3T3 cells after 7 days; assay type: functional; conditions: time 7 day
NIH3T3 [13] = assay: Inhibition of PKB phosphorylation at Ser473 residue in mouse NIH3T3 cells at 800 nM under serum starved condition; assay type: cell-based
Summary of the method: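 NIH3T3 cells, 200,000 per well, grown in DMEM/10% donor calf serum, then held 18 h in 0.1% DCS. Pretreated 15 min with vehicle (DMSO), 800 nM inhibitor, 20 nM rapamycin or 10 μM LY294002, then left unstimulated or stimulated 15 min with 10% DCS. Lysates run on 10% SDS-PAGE, PVDF immunoblot with specific antibodies.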

[14] = Effect on PtdIns(3,5)P2 production in [32p]pi labelled serum stimulated mouse NIH3T3 cells at 800 nM (reference value: 2219 +/- 71); assay type: functional; summary of the method: as §1
NIH3T3 [15] = assay: Reversal of swollen vesicle phenotype in mouse NIH3T3 cells expressing Fab1 assessed as reduction in size of swollen vesicles at 800 nM incubated for 2 hrs by phase contrast microscopic analysis; assay type: functional, cell-based
[16] = target: Phosphatidylinositol 4,5-bisphosphate 3-kinase catalytic subunit alpha isoform (Homo sapiens, UniProt P42336); assay: Inhibition of GST-tagged Ptdlns3p P110alpha (unknown origin) expressed in baculovirus infected insect cells incubated for 15 mins in presence of ATP
Sequence of Phosphatidylinositol 4,5-bisphosphate 3-kinase catalytic subunit alpha isoform (P42336 whole entry, canonical isoform): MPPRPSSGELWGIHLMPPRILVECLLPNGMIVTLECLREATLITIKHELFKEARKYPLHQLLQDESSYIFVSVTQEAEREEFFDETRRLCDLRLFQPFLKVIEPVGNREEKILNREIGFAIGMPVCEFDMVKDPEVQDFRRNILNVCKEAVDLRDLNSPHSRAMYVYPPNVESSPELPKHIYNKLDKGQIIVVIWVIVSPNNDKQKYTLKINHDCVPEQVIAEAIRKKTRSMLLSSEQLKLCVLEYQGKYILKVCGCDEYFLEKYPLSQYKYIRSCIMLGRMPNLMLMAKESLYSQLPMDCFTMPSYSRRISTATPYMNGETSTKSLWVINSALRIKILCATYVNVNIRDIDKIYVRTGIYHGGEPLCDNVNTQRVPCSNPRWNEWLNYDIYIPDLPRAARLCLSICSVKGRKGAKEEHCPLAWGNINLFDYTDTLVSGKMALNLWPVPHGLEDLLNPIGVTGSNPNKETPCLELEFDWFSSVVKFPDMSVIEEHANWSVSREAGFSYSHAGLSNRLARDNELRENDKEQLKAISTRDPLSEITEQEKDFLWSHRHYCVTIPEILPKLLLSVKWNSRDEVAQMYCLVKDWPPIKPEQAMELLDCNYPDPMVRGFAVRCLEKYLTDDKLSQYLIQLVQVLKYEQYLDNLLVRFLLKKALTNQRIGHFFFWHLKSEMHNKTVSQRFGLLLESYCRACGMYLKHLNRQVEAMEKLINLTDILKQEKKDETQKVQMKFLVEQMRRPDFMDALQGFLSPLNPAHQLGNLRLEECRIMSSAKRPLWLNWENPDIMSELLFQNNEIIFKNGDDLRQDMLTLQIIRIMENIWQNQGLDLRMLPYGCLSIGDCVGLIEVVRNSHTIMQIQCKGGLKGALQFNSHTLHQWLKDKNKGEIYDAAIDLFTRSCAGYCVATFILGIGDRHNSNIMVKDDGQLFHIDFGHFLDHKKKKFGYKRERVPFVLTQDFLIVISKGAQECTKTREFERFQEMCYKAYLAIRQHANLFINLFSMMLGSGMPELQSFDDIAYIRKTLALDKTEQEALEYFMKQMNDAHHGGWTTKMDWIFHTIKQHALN

[17] = Selectivity ratio of IC50 for GST-tagged Ptdlns3p P110alpha (unknown origin) to IC50 for Saccharomyces cerevisiae GST-tagged PIKfyve
Homo sapiens = organism: Homo sapiens; assay: Inhibition of type 2 gamma PtdInsP (unknown origin) at 10 uM relative to control
[18] = Effect on PtdIns4P production in [32p]pi labelled serum stimulated mouse NIH3T3 cells at 800 nM (reference value: 212147 +/- 5485); assay type: functional; summary of the method: as §1
[19] = Inhibition of mouse type 1 alpha PtdInsP
COS-7 [20] = assay: Induction of EGF localization in african green monkey COS7 cells at 800 nM preincubated for 2 hrs followed by EGF stimulation and measured after 60 mins; assay type: functional, cell-based; conditions: Chlorocebus aethiops, time 3.0 hrs
NIH3T3 [21] = assay: Inhibition of autophagy in mouse NIH3T3 cells transfected with GFP-tagged LC3 assessed as accumulation of LC3 in enlarged vesicles at 800 nM after 2 hrs; assay type: functional, cell-based
Summary of the method: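 NIH3T3 cells transfected with GFP-LC3 (Lipofectamine 2000), examined 48 h post-transfection. Left untreated or treated 2 h with 800 nM compound, fixed in 4% paraformaldehyde, and GFP, phase and overlay images taken by confocal microscopy as 0.4 μm optical sections.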

NIH3T3 [22] = assay: Induction of swollen vesicle phenotype in mouse NIH3T3 cells incubated for 120 mins by time-lapse analysis; assay type: functional, cell-based; conditions: NIH3T3, 2 h; summary of the method: as §3
NIH3T3 [23] = assay: Induction of EEA1 localization in vesicular structures of mouse NIH3T3 cells at 800 nM incubated for 2 hrs; assay type: functional, cell-based; summary of the method: as §2
NIH3T3 [24] = assay: Induction of cell division in mouse NIH3T3 cells at 800 nM; assay type: functional, cell-based
NIH3T3 [25] = conditions: Mus musculus, dose 800.0 nM

## Nc1ccc(C(=O)Nc2cccc(-c3nc(N4CCOCC4)c4oc5ncccc5c4n3)c2)cn1
MEF
  Activity: Active
[1]
  Activity: 7476
[2]
  pIC50: 7.48
NIH3T3 [3]
  Activity: Active
NIH3T3 [4]
  Activity: Active
[5]
  Activity: 1319
MDCK
  Activity: Active
[6]
  pIC50: < 5.30
COS-7 [7]
  Activity: Active
MCF-10A
  Activity: Active
[8]
  Activity: 393289
NIH3T3 [9]
  Activity: Active
NIH3T3 [10]
  Activity: 50%
NIH3T3 [11]
  Activity: Active
NIH3T3 [12]
  inhibition (INH): 25%
NIH3T3 [13]
  inhibition: inactive
[14]
  Activity: 465
NIH3T3 [15]
  Activity: Active
[16]
  pIC50: 5.48
[17]
  Ratio IC50: 100
Homo sapiens
  inhibition: inactive
[18]
  Activity: 194539
[19]
  pIC50: < 5.70
COS-7 [20]
  Activity: Active
NIH3T3 [21]
  Activity: Active
NIH3T3 [22]
  pEC50: 6.40
NIH3T3 [23]
  Activity: Active
NIH3T3 [24]
  Activity: inactive

## Oc1cccc(-c2nc(N3CCOCC3)c3oc4ncccc4c3n2)c1 [PI-103]
[6]
  pIC50: < 5.00
NIH3T3 [25]
  inhibition: Active

From ChEMBL document CHEMBL5647682, “A selective PIKfyve inhibitor blocks PtdIns(3,5)P(2) production and disrupts endomembrane transport and retroviral budding” (EMBO Rep, 2008)
